# Published values collected from several papers.
# Compare with care: the assays were run in different laboratories.
# Target: Serine/threonine-protein kinase mTOR (MTOR, Homo sapiens, UniProt P42345)
Compound,test,conditions,remaining binding [%]
CC1CCCN1c1nccc(-c2cnn3ncccc23)n1 (centres unmarked),binding,1 µM,95
CN1CCN(c2cnc3c(C4CCN(C(=O)c5ccc(OC(F)(F)F)cc5N)CC4)ncnc3c2)CC1,"cell-free assay, competition with immobilised ligand",1 µM,78
c1cncc(-c2cccc(Nc3nccc(NC4CCCCC4)n3)c2)c1,"binding, competition with immobilised ligand",10 µM,94
CCN1CCN(Cc2ccc(C(=O)Nc3ccc(C)c(Oc4ccc5c(c4)CC(=O)N5)c3)cc2C(F)(F)F)CC1,"binding, competition with immobilised ligand",1 µM,100
O=C(O)[C@H]1[C@H](Cn2nnc3ccccc3c2=O)CC[C@@H]1C(=O)c1ccc(OCCC2CCOCC2)cc1,"cell-free assay, competition with immobilised ligand",1 µM,100
COc1cnc(Nc2cccc(S(N)(=O)=O)c2)nc1N1CCN(c2ccccc2)CC1,"binding, competition with immobilised ligand",1 µM,93
Cc1cnc(Nc2ccc(C(=O)N3CCC(N4CCCC4)CC3)cc2)nc1-c1cc2ccccc2s1,"binding, competition with immobilised ligand",1 µM,85
N[C@H]1CCN(c2nccc(-c3cnn4ncccc34)n2)C1,binding,1 µM,66
CN(C)CC#Cc1ccc(OCCCc2sc(N3CCc4cccc(C(=O)Nc5nc6ccccc6s5)c4C3)nc2C(=O)O)c(F)c1,"cell-free assay, competition with immobilised ligand",1 µM,100
COc1cnc(Nc2cccc(S(N)(=O)=O)c2)nc1N1CCN(c2ccccc2)C(=O)C1,"binding, competition with immobilised ligand",1 µM,87
O=C(Nc1ccc(Oc2ccc(F)cc2)cc1)N1CCc2ncccc2[C@H]1c1ccc(F)cc1,"cell-free assay, competition with immobilised ligand",1 µM,100
F[C@@H]1CCN(c2nccc(-c3cnn4ncccc34)n2)C1,binding,1 µM,77
O=C(NCCCN1CCOCC1)c1ccc(Nc2nccc(-c3cc4ccccc4s3)n2)cc1,"binding, competition with immobilised ligand",1 µM,75
COc1cc(-c2cn(C3CCc4ccccc4N(CC(F)(F)F)C3=O)nn2)ccc1-n1ccc(C)n1 (centres unmarked),"cell-free assay, competition with immobilised ligand",1 µM,100
CN(C)c1nccc(-c2cnc3ncccn23)n1,binding,1 µM,79
CN(C)c1ncnc(-c2ccc3nc(Nc4cc(CN5CCN(C(=O)CC(F)(F)F)CC5)ccn4)[nH]c3c2)c1Cl,"cell-free assay, competition with immobilised ligand",1 µM,100
CN(C)c1nccc(-c2cnn3ncccc23)n1,binding,1 µM,100
O=C(NCCCN1CCOCC1)c1ccc(Nc2ncc(Cl)c(-c3ccc(Cl)s3)n2)cc1,"binding, competition with immobilised ligand",1 µM,94
C[C@@H]1CCN(c2nccc(-c3cnn4ncccc34)n2)C1,binding,1 µM,97
O=C(NCC1CCOCC1)c1n[nH]cc1NC(=O)c1c(F)cccc1F,"binding, competition with immobilised ligand",1 µM,100
